Reference: ChEMBL document CHEMBL3112482, “Nonclassical antifolates, part 5. Benzodiazepine analogs as a new class of DHFR inhibitors: synthesis, antitumor testing and molecular modeling study” (Eur J Med Chem, 2014)

Legend:
[1] = Growth inhibition of human RXF393 cells at 10 uM after 48 hrs; type: functional; conditions: RXF 393, 48 h, read-out: GI
Method in brief: (§1)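 Single-dose primary screen in the NCI 60 human tumour cell line panel, run at the NCI facility. The panel covers nine subpanels: leukaemia, non-small cell lung, colon, CNS, melanoma, ovarian, renal, prostate and breast. Read-out was percent growth of treated cells, shown as a mean graph and reported as percent growth inhibition.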

[2] = Growth inhibition of human UO31 cells at 10 uM after 48 hrs; type: functional; conditions: UO-31, 48 h, read-out: GI
Method in brief: (§2)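 NCI 60-cell-line disease-oriented human tumor panel, single-dose primary screen at 10 µM. Data given as mean-graph percent growth of treated cells, reported as percent growth inhibition (GI %).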

[3] = test system: NCI-H522; experiment: Growth inhibition of human NCI-H522 cells at 10 uM after 48 hrs; type: functional; conditions: NCI-H522, 48 h, read-out: GI; method in brief: as §1
[4] = test system: UACC-62; experiment: Growth inhibition of human UACC62 cells at 10 uM after 48 hrs; type: functional; conditions: UACC-62, 48 h, read-out: GI; method in brief: as §2
[5] = test system: SF-295; experiment: Growth inhibition of human SF295 cells at 10 uM after 48 hrs; type: functional; conditions: SF-295, 48 h, read-out: GI; method in brief: as §2
[6] = test system: TK-10; experiment: Growth inhibition of human TK10 cells at 10 uM after 48 hrs; type: functional; conditions: TK-10, 48 h, read-out: GI; method in brief: as §2
[7] = Growth inhibition of human NCI-ADR-RES cells at 10 uM after 48 hrs; type: functional; conditions: read-out: GI; method in brief: as §1
[8] = molecular target: T1, Dihydrofolate reductase (Bos taurus, UniProt P00376); experiment: Inhibition of bovine liver DHFR measured for every 1 min of 10 mins
T1 sequence (P00376 whole entry): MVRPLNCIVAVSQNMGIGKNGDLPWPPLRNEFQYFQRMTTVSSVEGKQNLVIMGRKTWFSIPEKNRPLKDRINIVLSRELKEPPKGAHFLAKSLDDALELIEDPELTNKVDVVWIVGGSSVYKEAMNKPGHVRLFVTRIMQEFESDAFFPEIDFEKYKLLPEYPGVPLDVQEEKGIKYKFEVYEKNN

[9] = test system: COLO 205; experiment: Growth inhibition of human COLO205 cells at 10 uM after 48 hrs; type: functional; conditions: COLO 205, 48 h, read-out: GI; method in brief: as §1
[10] = Cytotoxicity against human leukemia cells at 10 uM after 48 hrs; type: functional; conditions: Leukemia cell
[11] = Cytotoxicity against human prostate cancer cells at 10 uM after 48 hrs; type: functional; conditions: Cancer cell lines
[12] = test system: PC-3; experiment: Growth inhibition of human PC3 cells at 10 uM after 48 hrs; type: functional; conditions: PC-3, 48 h, read-out: GI; method in brief: as §1
[13] = Growth inhibition of human Hs 578T cells at 10 uM after 48 hrs; type: functional; conditions: read-out: GI; method in brief: as §1
[14] = test system: NCI-H226; experiment: Growth inhibition of human NCI-H226 cells at 10 uM after 48 hrs; type: functional; conditions: NCI-H226, 48 h, read-out: GI; method in brief: as §1
[15] = test system: NCI-H23; experiment: Growth inhibition of human NCI-H23 cells at 10 uM after 48 hrs; type: functional; conditions: NCI-H23, 48 h, read-out: GI; method in brief: as §1
[16] = Growth inhibition of human OVCAR5 cells at 10 uM after 48 hrs; type: functional; conditions: OVCAR-5, 48 h, read-out: GI; method in brief: as §1
[17] = test system: CAKI-1; experiment: Growth inhibition of human CAKI-1 cells at 10 uM after 48 hrs; type: functional; conditions: CAKI-1, 48 h, read-out: GI; method in brief: as §1
[18] = test system: SNB-75; experiment: Growth inhibition of human SNB75 cells at 10 uM after 48 hrs; type: functional; conditions: SNB-75, 48 h, read-out: GI; method in brief: as §2
[19] = test system: NCI-H322M; experiment: Growth inhibition of human NCI-H322M cells at 10 uM after 48 hrs; type: functional; conditions: read-out: GI; method in brief: as §1
[20] = test system: SK-OV-3; experiment: Growth inhibition of human SKOV3 cells at 10 uM after 48 hrs; type: functional; conditions: SK-OV-3, 48 h, read-out: GI; method in brief: as §2
[21] = test system: IGROV-1; experiment: Growth inhibition of human IGROV1 cells at 10 uM after 48 hrs; type: functional; conditions: IGROV-1, 48 h, read-out: GI; method in brief: as §1
[22] = Cytotoxicity against human colon cancer cells at 10 uM after 48 hrs; type: functional; conditions: Cancer cell lines; method in brief: as §1
[23] = Growth inhibition of human OVCAR4 cells at 10 uM after 48 hrs; type: functional; conditions: OVCAR-4, 48 h, read-out: GI; method in brief: as §1
[24] = test system: SNB-19; experiment: Growth inhibition of human SNB19 cells at 10 uM after 48 hrs; type: functional; conditions: SNB-19, 48 h, read-out: GI; method in brief: as §2
[25] = test system: SR; experiment: Growth inhibition of human SR cells at 10 uM after 48 hrs; type: functional; conditions: read-out: GI; method in brief: as §2
[26] = test system: K562; experiment: Growth inhibition of human K562 cells at 10 uM after 48 hrs; type: functional; conditions: K562, 48 h, read-out: GI; method in brief: as §1
[27] = Growth inhibition of human SF539 cells at 10 uM after 48 hrs; type: functional; conditions: SF-539, 48 h, read-out: GI; method in brief: as §2
[28] = test system: MCF7; experiment: Growth inhibition of human MCF7 cells at 10 uM after 48 hrs; type: functional; conditions: MCF7, 48 h, read-out: GI; method in brief: as §1
[29] = Growth inhibition of human EKVX cells at 10 uM after 48 hrs; type: functional; conditions: read-out: GI; method in brief: as §1
[30] = test system: SK-MEL-28; experiment: Growth inhibition of human SK-MEL-28 cells at 10 uM after 48 hrs; type: functional; conditions: SK-MEL-28, 48 h, read-out: GI; method in brief: as §2
[31] = test system: MOLT-4; experiment: Growth inhibition of human MOLT4 cells at 10 uM after 48 hrs; type: functional; conditions: MOLT-4, 48 h, read-out: GI; method in brief: as §1
[32] = test system: T47D; experiment: Growth inhibition of human T47D cells at 10 uM after 48 hrs; type: functional; conditions: read-out: GI; method in brief: as §2
[33] = test system: LOX IMVI; experiment: Growth inhibition of human LOXIMVI cells at 10 uM after 48 hrs; type: functional; conditions: read-out: GI; method in brief: as §1
[34] = test system: SK-MEL-2; experiment: Growth inhibition of human SK-MEL-2 cells at 10 uM after 48 hrs; type: functional; conditions: SK-MEL-2, 48 h, read-out: GI; method in brief: as §2
[35] = test system: A549; experiment: Growth inhibition of human A549 cells at 10 uM after 48 hrs; type: functional; conditions: A549, 48 h, read-out: GI; method in brief: as §1
[36] = test system: HOP-62; experiment: Growth inhibition of human HOP62 cells at 10 uM after 48 hrs; type: functional; conditions: HOP-62, 48 h, read-out: GI; method in brief: as §1
[37] = test system: CCRF-CEM; experiment: Growth inhibition of human CCRF-CEM cells at 10 uM after 48 hrs; type: functional; conditions: read-out: GI; method in brief: as §1
[38] = test system: SW-620; experiment: Growth inhibition of human SW620 cells at 10 uM after 48 hrs; type: functional; conditions: SW-620, 48 h, read-out: GI; method in brief: as §2
[39] = test system: SF-268; experiment: Growth inhibition of human SF268 cells at 10 uM after 48 hrs; type: functional; conditions: SF-268, 48 h, read-out: GI; method in brief: as §2
[40] = test system: U-251; experiment: Growth inhibition of human U251 cells at 10 uM after 48 hrs; type: functional; conditions: U-251, 48 h, read-out: GI; method in brief: as §2
[41] = test system: MDA-MB-231; experiment: Growth inhibition of human MDA-MB-231 cells at 10 uM after 48 hrs; type: functional; conditions: MDA-MB-231, 48 h, read-out: GI; method in brief: as §1

COc1ccc(/C=C2\CCCc3c2nc(N)nc3-c2ccc(OC)c(OC)c2)cc1OC
inhibition of growth at 10 µM [1]: 79.1%
inhibition of growth at 10 µM [2]: 37.1%
inhibition of growth at 10 µM [3]: 83.3%
inhibition of growth at 10 µM [4]: 47.2%
inhibition of growth at 10 µM [5]: < 30%
inhibition of growth at 10 µM [6]: < 30%
inhibition of growth at 10 µM [7]: 74.9%
IC50 [8]: 14 µM
inhibition of growth at 10 µM [9]: 54%
GI50 [10]: 2.1 µM
LC50 [10]: > 100 µM
TGI [10]: 65.1 µM
GI50 [11]: 5.1 µM
LC50 [11]: > 100 µM
TGI [11]: > 100 µM
inhibition of growth at 10 µM [12]: 38.5%
inhibition of growth at 10 µM [13]: < 30%
inhibition of growth at 10 µM [14]: 65.9%
inhibition of growth at 10 µM [15]: 50.7%
inhibition of growth at 10 µM [16]: < 30%
inhibition of growth at 10 µM [17]: 44.2%
inhibition of growth at 10 µM [18]: 36.1%
inhibition of growth at 10 µM [19]: < 30%
inhibition of growth at 10 µM [20]: 55.9%
inhibition of growth at 10 µM [21]: 42.9%
GI50 [22]: 17.4 µM
TGI [22]: 75.8 µM
CC50 ([22]; read-out: LC50 (the source's name)): 89.8 µM
inhibition of growth at 10 µM [23]: 46.7%
inhibition of growth at 10 µM [24]: < 30%
inhibition of growth at 10 µM [25]: 71.9%
inhibition of growth at 10 µM [26]: 44%
inhibition of growth at 10 µM [27]: < 30%
inhibition of growth at 10 µM [28]: 72.4%
inhibition of growth at 10 µM [29]: < 30%
inhibition of growth at 10 µM [30]: 34.7%
inhibition of growth at 10 µM [31]: 46.9%
inhibition of growth at 10 µM [32]: < 30%
inhibition of growth at 10 µM [33]: 87.1%
inhibition of growth at 10 µM [34]: 43.2%
inhibition of growth at 10 µM [35]: 41.2%
inhibition of growth at 10 µM [36]: 43%
inhibition of growth at 10 µM [37]: 84.7%
inhibition of growth at 10 µM [38]: 59.3%
inhibition of growth at 10 µM [39]: 36.2%
inhibition of growth at 10 µM [40]: 62.2%
inhibition of growth at 10 µM [41]: < 30%

COc1ccc(/C=C2\CCCc3c2nc(N)nc3-c2ccc(OC)cc2)cc1
inhibition of growth at 10 µM [1]: < 30%
inhibition of growth at 10 µM [2]: < 30%
inhibition of growth at 10 µM [3]: < 30%
inhibition of growth at 10 µM [4]: 32.1%
inhibition of growth at 10 µM [5]: < 30%
inhibition of growth at 10 µM [6]: < 30%
inhibition of growth at 10 µM [7]: < 30%
IC50 [8]: 18 µM
inhibition of growth at 10 µM [9]: < 30%
inhibition of growth at 10 µM [12]: < 30%
inhibition of growth at 10 µM [13]: < 30%
inhibition of growth at 10 µM [14]: < 30%
inhibition of growth at 10 µM [15]: < 30%
inhibition of growth at 10 µM [16]: < 30%
inhibition of growth at 10 µM [17]: < 30%
inhibition of growth at 10 µM [18]: < 30%
inhibition of growth at 10 µM [19]: < 30%
inhibition of growth at 10 µM [20]: < 30%
inhibition of growth at 10 µM [21]: < 30%
inhibition of growth at 10 µM [23]: < 30%
inhibition of growth at 10 µM [24]: < 30%
inhibition of growth at 10 µM [25]: < 30%
inhibition of growth at 10 µM [26]: < 30%
inhibition of growth at 10 µM [27]: < 30%
inhibition of growth at 10 µM [28]: < 30%
inhibition of growth at 10 µM [29]: < 30%
inhibition of growth at 10 µM [30]: < 30%
inhibition of growth at 10 µM [31]: < 30%
inhibition of growth at 10 µM [32]: < 30%
inhibition of growth at 10 µM [33]: < 30%
inhibition of growth at 10 µM [34]: < 30%
inhibition of growth at 10 µM [35]: < 30%
inhibition of growth at 10 µM [36]: < 30%
inhibition of growth at 10 µM [37]: < 30%
inhibition of growth at 10 µM [38]: < 30%
inhibition of growth at 10 µM [39]: < 30%
inhibition of growth at 10 µM [40]: < 30%
inhibition of growth at 10 µM [41]: < 30%
